Data set [1] has as its system BJ. As to the kind of experiment: Cell cycle arrest in human BJ cells expressing TERT assessed as accumulation at S stage at 0.5 uM after 96 hrs by propidium iodide staining based flow cytometry (reference value: 9%). Format: ADME.
The test system of data set [2] is Nucleic Acid. As to the kind of experiment: Binding affinity to human 21-TT G-quadruplex DNA structure assessed as second step association constant by electrospray ionization mass spectrometry. Format: nucleic-acid assay. An outline of the steps:
(§1)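 ESI-MS in 150 mM ammonium acetate; DNA 5 μM final (per duplex or quadruplex unit); ligand at drug/DNA ratios 0.5 to 4. Methanol (15%) added just before injection, after binding equilibrium. K1 and K2 for 1:1 and 2:1 complexes, and % bound DNA, taken from relative peak intensities assuming equal response factors. At least three repeats.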

In data set [3] the target is Telomerase reverse transcriptase (Homo sapiens, UniProt O14746). As to the kind of experiment: Inhibition of human Telomerase activity in cell free system by TRAP assay. Put shortly:
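Cell-free TRAP: protein extract incubated with compound at 1 to 50 μM so telomerase elongates the substrate oligonucleotide. Before PCR, phenol/chloroform/isoamyl-alcohol (50:49:1) extraction removes the ligand and DNA is precipitated overnight at -20 °C. Amplification uses a 36 bp ITAS; products are resolved on 12% PAGE and stained with SYBR Green. Signals are corrected by the no-extract control and normalized to untreated, giving dose-response IC50. Mean of three experiments.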

The subject of data set [4] is Nucleic Acid. The experiment in a line: Binding affinity to human 21-TT G-quadruplex DNA structure assessed as bound DNA at 5:10 DNA to drug ratio by electrospray ionization mass spectrometry. Format: nucleic-acid assay. An outline of the steps: as §1
A further data set concerns HT-29. The experiment in a line: Cytotoxicity against human HT-29 cells after 4 days by clonogenic assay relative to control. The class given is functional, cell-based. To be noted: HT-29, 96 h. Put shortly:
(§2)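 Clonogenic survival: cells seeded at 2 × 10^5 per dish and exposed for 4 days to 0.5-2 μM. Surviving fraction taken as absolute survival of treated over control. Four experiments, each in triplicate; mean with SD.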

The test system of data set [5] is BJ. As to the kind of experiment: Antiproliferative activity against human BJ cells expressing TERT at 3 uM after 2 to 8 days by trypan blue assay. To be noted: 0.5 uM, in the assay text read “at 0.5 uM” for “at 3 uM”. The class given is functional, cell-based. Put shortly: (§3)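 Cells seeded at 5 ×10^4 per dish; compounds freshly dissolved and added to the medium 24 h after plating, at 0.5 μM or 3 μM (3 μM only for one derivative). Cell number by Coulter counting and viability by trypan blue exclusion daily, day 1 to day 8. Growth inhibition of treated vs untreated cells calculated at days 2, 4, 6 and 8. Representative experiments in quintuplicate, SD shown.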

The subject of data set [6] is BJ. As to the kind of experiment: Growth inhibition of human BJ cells expressing SV40 early region EHLT at 0.5 uM on day 8 by trypan blue assay. To be noted: 192 h, read-out: GI. The class given is functional. Put shortly:
as §3

Data set [7] deals with BJ. The experiment in a line: Induction of DNA damage response in human BJ cells expressing SV40 early protein EHLT assessed as accumulation of gamma-H2AX foci in S-phase by Hoechst staining based Leica deconvolution microscopic analysis. The class given is functional. An outline of the steps:
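BJ-EHLT cells co-immunostained for γ-H2AX and PCNA, nuclei counterstained with Hoechst, imaged by deconvolution microscopy. Percentages of γ-H2AX+/PCNA− and γ-H2AX+/PCNA+ nuclei scored. Mean of three independent experiments.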

Data set [8] relates to Nucleic Acid. The experiment in a line: Binding affinity to human DK66 duplex DNA structure assessed as first step association constant by electrospray ionization mass spectrometry. The class given is nucleic-acid assay. Put shortly:
as §1

Data set [9] relates to BJ. As to the kind of experiment: Cell cycle arrest in human BJ cells expressing TERT assessed as accumulation at G0/G1 stage at 0.5 uM after 72 hrs by propidium iodide staining based flow cytometry (reference value: 83%). The class given is ADME. (A flow cytometer gives signals particle by particle.)
For data set [10], the system named is Nucleic Acid. The experiment in a line: Binding affinity to human DK66 duplex DNA structure assessed as second step association constant by electrospray ionization mass spectrometry. The class given is nucleic-acid assay. An outline of the steps: as §1
In data set [11] the test system is BJ. The experiment in a line: Cell cycle arrest in human BJ cells expressing TERT assessed as accumulation at S stage at 0.5 uM after 72 hrs by propidium iodide staining based flow cytometry (reference value: 10%). The class given is ADME.
Data set [12] deals with BJ. As to the kind of experiment: Cell cycle arrest in human BJ cells expressing TERT assessed as accumulation at G0/G1 stage at 0.5 uM after 96 hrs by propidium iodide staining based flow cytometry (reference value: 86%). The class given is ADME.
The subject of the next data set is M14. The experiment in a line: Cytotoxicity against human M14 cells after 4 days by clonogenic assay relative to control. To be noted: M14, 96 h. The class given is functional, cell-based. Put shortly:
as §2

The test system of data set [13] is BJ. As to the kind of experiment: Cell cycle arrest in human BJ cells expressing TERT assessed as accumulation at G2/M stage at 0.5 uM after 72 hrs by propidium iodide staining based flow cytometry (reference value: 5%). Format: ADME.
Data set [14] relates to Nucleic Acid. The experiment in a line: Binding affinity to human 21-TT G-quadruplex DNA structure at 1:5 DNA to calf thymus DNA ratio by competitive inhibition assay. Also on record: concentration or dose not given beside the values. The class given is nucleic-acid assay. Put shortly: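 ESI-MS competition: quadruplex DNA and ligand each 5 μM final, plus calf thymus DNA at duplex/quadruplex ratios 1 and 5 (by phosphate concentration), in ammonium acetate. Percentage bound quadruplex and normalized bound quadruplex (N%) measured by mass spectrometry. SD over at least three independent experiments.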

The text below walks through data of ChEMBL document CHEMBL1687886, “N-cyclic bay-substituted perylene G-quadruplex ligands have selective antiproliferative effects on cancer cells and induce telomere damage” (J Med Chem, 2011).

SMILES strings stand for the structures.

Telomerase reverse transcriptase, sequence (O14746 whole entry): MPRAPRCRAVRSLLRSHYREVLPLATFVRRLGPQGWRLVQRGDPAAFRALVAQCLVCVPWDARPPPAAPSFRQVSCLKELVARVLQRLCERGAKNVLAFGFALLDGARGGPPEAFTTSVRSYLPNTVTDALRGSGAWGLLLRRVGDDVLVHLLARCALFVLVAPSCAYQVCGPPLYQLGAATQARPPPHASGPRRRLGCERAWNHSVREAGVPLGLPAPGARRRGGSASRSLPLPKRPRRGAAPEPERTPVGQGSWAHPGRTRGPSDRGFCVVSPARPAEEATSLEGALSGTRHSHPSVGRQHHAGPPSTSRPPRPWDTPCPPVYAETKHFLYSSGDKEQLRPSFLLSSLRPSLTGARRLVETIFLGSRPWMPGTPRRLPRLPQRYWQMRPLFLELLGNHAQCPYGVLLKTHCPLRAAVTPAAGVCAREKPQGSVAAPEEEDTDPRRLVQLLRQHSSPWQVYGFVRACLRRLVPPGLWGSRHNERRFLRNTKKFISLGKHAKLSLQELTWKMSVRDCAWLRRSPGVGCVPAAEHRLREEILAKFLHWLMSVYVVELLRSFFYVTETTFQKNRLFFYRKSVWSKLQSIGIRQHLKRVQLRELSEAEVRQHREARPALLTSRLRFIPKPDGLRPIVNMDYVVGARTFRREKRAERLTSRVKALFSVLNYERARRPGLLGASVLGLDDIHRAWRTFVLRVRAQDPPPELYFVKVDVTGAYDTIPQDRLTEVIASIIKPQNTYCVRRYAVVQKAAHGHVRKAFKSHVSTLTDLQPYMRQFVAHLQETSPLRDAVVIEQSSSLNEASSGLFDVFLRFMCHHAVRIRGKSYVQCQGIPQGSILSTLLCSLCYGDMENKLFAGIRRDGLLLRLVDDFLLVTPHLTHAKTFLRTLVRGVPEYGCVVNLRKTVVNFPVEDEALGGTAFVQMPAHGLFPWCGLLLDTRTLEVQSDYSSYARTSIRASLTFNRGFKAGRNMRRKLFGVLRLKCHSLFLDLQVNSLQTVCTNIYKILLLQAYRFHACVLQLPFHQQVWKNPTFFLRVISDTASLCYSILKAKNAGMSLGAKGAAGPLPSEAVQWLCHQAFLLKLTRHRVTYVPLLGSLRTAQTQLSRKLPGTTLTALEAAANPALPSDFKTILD

The IC50 is the concentration that inhibits the measured activity by half. Consider `O=C1c2ccc3c4ccc5c6c(cc(N7CCCCC7)c(c7ccc(c2c37)C(=O)N1CCOCCN1CCCCC1)c64)C(=O)N(CCOCCN1CCCCC1)C5=O`, for which the Activity with BJ [1] is 1.5%; in the data set with Nucleic Acid [4], 75%; in the data set on BJ [5], “Non-toxic”; with BJ [7], 80%; with BJ [9], 87.3%; with BJ [11] it was 7.6%. For the same compound, the Activity in the data set on BJ [12] turned out to be 96.3%; with BJ [13] it was 5.1%; in the data set on Nucleic Acid [14], 39%. In addition, the log Ks was found to be 5 in the data set with Nucleic Acid [2], 3.9 in the data set with Nucleic Acid [8] and 4.2 with Nucleic Acid [10]. In addition, the values for the concentration for half-maximal inhibition (IC50) (in data set [3]; in the data set on HT-29; in the data set with M14) were 10 µM, 1.1 µM and 0.8 µM, respectively. In addition, the inhibition of growth at 0.5 µM with BJ [6] amounted to 50%.
